Measurements reported in ChEMBL document CHEMBL4251593, “Nontoxic combretafuranone analogues with high in vitro antibacterial activity” (Eur J Med Chem, 2018).
≈ marks a conversion by molar mass, not a printed value.

Key:
PC-3 [1] = test: Cytotoxicity against human PC3 cells assessed as reduction in cell viability after 48 hrs by ATPlite-based luminescent assay; conditions: PC-3, 48 h
Method in brief: (§1)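 Cells were grown […] with 10% FBS, glutamax, NEAA and pen/strep at 37 °C, 5% CO2. Media were DMEM for RPE-1, HepG2 and BJ (BJ plus 10 ng/ml bFGF), F-12K for PC3, and IMDM for K562/HL-60. Cells were seeded at 500 per well and dosed from DMSO at 12 concentrations, 40 µM to 1 nM, in triplicate. After 48 h, intracellular ATP was read by luminescence. ED50 was obtained by variable-slope nonlinear regression.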

MCF7 = test: Cytotoxicity against human MCF7 cells assessed as reduction in cell viability after 48 hrs by ATPlite-based luminescent assay; conditions: MCF7, 48 h
HepG2 [2] = test: Induction of apoptosis in human HepG2 cells assessed as caspase 3/7 activity after 24 hrs by caspase-glo luminescent assay; type: cell-based; conditions: HepG2, 24 h
Method in brief: (§2)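 Cells were seeded at 500 per well in their growth media and exposed to 12 concentrations from 40 µM to 1 nM, delivered from DMSO, in triplicate. After 24 h, caspase-3/7 activity was read by Caspase-Glo luminescence. Data were normalized and ED50 was fitted by variable-slope nonlinear regression.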

HL-60 [3] = test: Cytotoxicity against human HL60 cells assessed as reduction in cell viability after 48 hrs by ATPlite-based luminescent assay; conditions: HL-60, 48 h; method in brief: as §1
TERT-RPE1 [4] = test: Induction of apoptosis in human RPE1 cells assessed as caspase 3/7 activity after 24 hrs by caspase-glo luminescent assay; type: cell-based; conditions: RPE-1, 24 h; method in brief: as §2
K562 [5] = test: Cytotoxicity against human K562 cells assessed as reduction in cell viability after 48 hrs by ATPlite-based luminescent assay; conditions: K562, 48 h; method in brief: as §1
PC-3 [6] = test: Induction of apoptosis in human PC3 cells assessed as caspase 3/7 activity after 24 hrs by caspase-glo luminescent assay; type: cell-based; conditions: PC-3, 24 h; method in brief: as §2
HepG2 [7] = test: Cytotoxicity against human HepG2 cells assessed as reduction in cell viability after 48 hrs by ATPlite-based luminescent assay; conditions: HepG2, 48 h; method in brief: as §1
K562 [8] = test: Induction of apoptosis in human K562 cells assessed as caspase 3/7 activity after 24 hrs by caspase-glo luminescent assay; type: cell-based; conditions: K562, 24 h; method in brief: as §2
BJ = test: Cytotoxicity against human BJ cells assessed as reduction in cell viability after 48 hrs by ATPlite-based luminescent assay; method in brief: as §1
TERT-RPE1 [9] = test: Cytotoxicity against human RPE1 cells assessed as reduction in cell viability after 48 hrs by ATPlite-based luminescent assay; conditions: RPE-1, 48 h; method in brief: as §1
HL-60 [10] = test: Induction of apoptosis in human HL60 cells assessed as caspase 3/7 activity after 24 hrs by caspase-glo luminescent assay; type: cell-based; conditions: HL-60, 24 h; method in brief: as §2
Staphylococcus aureus [11] = test: Antibacterial activity against methicillin-resistant Staphylococcus aureus HK5996/08 clinical isolate after 48 hrs by microdilution assay; type: functional; conditions: HK5996/08, 48 h
Pseudomonas aeruginosa [12] = test: Antibacterial activity against Pseudomonas aeruginosa ATCC 9027 after 48 hrs by microdilution assay; type: functional; conditions: ATCC 9027, 48 h
Method in brief: (§3)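 Broth microdilution in Mueller-Hinton medium buffered to pH 7.4 (±0.2), with DMSO as diluent at no more than 2% final. Compounds were tested as 2-fold serial dilutions from 2000 to 0.488 µmol/l. The inoculum was 0.5 McFarland (1.5×10^8 cfu/ml). Plates were held at 37 °C and read visually at 24 and 48 h. MIC was taken as 95% growth inhibition versus control, determined twice in duplicate.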

Staphylococcus aureus [13] = test: Antibacterial activity against methicillin-resistant Staphylococcus aureus HK5996/08 clinical isolate after 24 hrs by microdilution assay; type: functional; conditions: HK5996/08, 24 h
Enterococcus sp. [14] = test: Antibacterial activity against Enterococcus sp. HK14365/08 clinical isolate after 24 hrs by microdilution assay; type: functional; conditions: HK14365/08, 24 h
Escherichia coli [15] = test: Antibacterial activity against Escherichia coli ATCC 8739 after 48 hrs by microdilution assay; type: functional; conditions: ATCC 8739, 48 h; method in brief: as §3
Escherichia coli [16] = test: Antibacterial activity against Escherichia coli ATCC 8739 after 24 hrs by microdilution assay; type: functional; conditions: ATCC 8739, 24 h; method in brief: as §3
[17] = system: Staphylococcus epidermidis; test: Antibacterial activity against Staphylococcus epidermidis HK6966/08 clinical isolate after 48 hrs by microdilution assay; type: functional; conditions: HK6966/08, 48 h
Klebsiella pneumoniae [18] = test: Antibacterial activity against Klebsiella pneumoniae HK14368/08 clinical isolate after 24 hrs by microdilution assay; type: functional; conditions: HK14368/08, 24 h
Klebsiella pneumoniae [19] = test: Antibacterial activity against Klebsiella pneumoniae HK11750/08 clinical isolate after 24 hrs by microdilution assay; type: functional; conditions: HK11750/08, 24 h
Pseudomonas aeruginosa [20] = test: Antibacterial activity against Pseudomonas aeruginosa ATCC 9027 after 24 hrs by microdilution assay; type: functional; conditions: ATCC 9027, 24 h; method in brief: as §3
Staphylococcus aureus [21] = test: Antibacterial activity against Staphylococcus aureus ATCC 6538 after 24 hrs by microdilution assay; type: functional; conditions: ATCC 6538, 24 h
Klebsiella pneumoniae [22] = test: Antibacterial activity against Klebsiella pneumoniae HK14368/08 clinical isolate after 48 hrs by microdilution assay; type: functional; conditions: HK14368/08, 48 h
Enterococcus sp. [23] = test: Antibacterial activity against Enterococcus sp. HK14365/08 clinical isolate after 48 hrs by microdilution assay; type: functional; conditions: HK14365/08, 48 h
[24] = system: Staphylococcus epidermidis; test: Antibacterial activity against Staphylococcus epidermidis HK6966/08 clinical isolate after 24 hrs by microdilution assay; type: functional; conditions: HK6966/08, 24 h
Staphylococcus aureus [25] = test: Antibacterial activity against Staphylococcus aureus ATCC 6538 after 48 hrs by microdilution assay; type: functional; conditions: ATCC 6538, 48 h
Klebsiella pneumoniae [26] = test: Antibacterial activity against Klebsiella pneumoniae HK11750/08 clinical isolate after 48 hrs by microdilution assay; type: functional; conditions: HK11750/08, 48 h

| Compound | IC50 (PC-3 [1]) | IC50 (MCF7) | IC50 (HepG2 [2]) | IC50 (HL-60 [3]) | IC50 (TERT-RPE1 [4]) | IC50 (K562 [5]) | IC50 (PC-3 [6]) | IC50 (HepG2 [7]) | IC50 (K562 [8]) | IC50 (BJ) | IC50 (TERT-RPE1 [9]) | IC50 (HL-60 [10]) | MIC95 (Staphylococcus aureus [11]) | MIC95 (Pseudomonas aeruginosa [12]) | MIC95 (Staphylococcus aureus [13]) | MIC95 (Enterococcus sp. [14]) | MIC95 (Escherichia coli [15]) | MIC95 (Escherichia coli [16]) | MIC95 [17] | MIC95 (Pseudomonas aeruginosa [20]) | other results |
| --- | --- | --- | --- | --- | --- | --- | --- | --- | --- | --- | --- | --- | --- | --- | --- | --- | --- | --- | --- | --- | --- |
| CCc1ccc(C2=C(c3ccc(Br)cc3)C(=O)OC2)cc1 | > 40 µM | 13 µM | > 40 µM | 1.02 µM | > 40 µM | 0.47 µM | > 40 µM | > 40 µM | > 40 µM | > 40 µM | 1.3 µM | > 40 µM | – | – | – | – | – | – | – | – | – |
| COc1ccc(C2=C(c3ccc(OC)c(OC)c3)C(CO)(CO)OC2=O)cc1 | > 40 µM | > 40 µM | > 40 µM | > 40 µM | > 40 µM | > 40 µM | > 40 µM | > 40 µM | > 40 µM | > 40 µM | > 40 µM | > 40 µM | 500 µM (≈ 193 µg/mL) | > 500 µM | 500 µM (≈ 193 µg/mL) | > 500 µM | > 500 µM | > 500 µM | 250 µM (≈ 96.6 µg/mL) | > 500 µM | MIC95 (Klebsiella pneumoniae [18]): > 500 µM; MIC95 (Klebsiella pneumoniae [19]): > 500 µM; MIC95 (Staphylococcus aureus [21]): > 500 µM; MIC95 (Klebsiella pneumoniae [22]): > 500 µM; MIC95 (Enterococcus sp. [23]): > 500 µM; MIC95 [24]: 250 µM (≈ 96.6 µg/mL); MIC95 (Staphylococcus aureus [25]): > 500 µM; MIC95 (Klebsiella pneumoniae [26]): > 500 µM |
| Cc1ccc(C2=C(c3ccc(F)cc3)C(=O)OC2)cc1 | > 40 µM | > 40 µM | > 40 µM | 9.34 µM | > 40 µM | 4 µM | > 40 µM | > 40 µM | 3.23 µM | > 40 µM | > 40 µM | 7.53 µM | > 500 µM | > 500 µM | > 500 µM | > 500 µM | > 500 µM | > 500 µM | 125 µM (≈ 33.5 µg/mL) | > 500 µM | MIC95 (Klebsiella pneumoniae [18]): > 500 µM; MIC95 (Klebsiella pneumoniae [19]): > 500 µM; MIC95 (Staphylococcus aureus [21]): 125 µM (≈ 33.5 µg/mL); MIC95 (Klebsiella pneumoniae [22]): > 500 µM; MIC95 (Enterococcus sp. [23]): > 500 µM; MIC95 [24]: 125 µM (≈ 33.5 µg/mL); MIC95 (Staphylococcus aureus [25]): 125 µM (≈ 33.5 µg/mL); MIC95 (Klebsiella pneumoniae [26]): > 500 µM |
| O=C1OCC(c2ccc(C(F)(F)F)cc2)=C1c1ccncc1 | > 40 µM | > 40 µM | > 40 µM | > 40 µM | > 40 µM | > 40 µM | > 40 µM | > 40 µM | > 40 µM | > 40 µM | > 40 µM | > 40 µM | 500 µM (≈ 153 µg/mL) | > 500 µM | 500 µM (≈ 153 µg/mL) | > 500 µM | > 500 µM | > 500 µM | 250 µM (≈ 76.3 µg/mL) | > 500 µM | MIC95 (Klebsiella pneumoniae [18]): > 500 µM; MIC95 (Klebsiella pneumoniae [19]): > 500 µM; MIC95 (Staphylococcus aureus [21]): > 500 µM; MIC95 (Klebsiella pneumoniae [22]): > 500 µM; MIC95 (Enterococcus sp. [23]): > 500 µM; MIC95 [24]: 250 µM (≈ 76.3 µg/mL); MIC95 (Staphylococcus aureus [25]): > 500 µM; MIC95 (Klebsiella pneumoniae [26]): > 500 µM |
| COc1ccc(C2=C(c3ccc(S(C)(=O)=O)cc3)COC2=O)cc1 | > 40 µM | > 40 µM | > 40 µM | > 40 µM | > 40 µM | > 40 µM | > 40 µM | > 40 µM | > 40 µM | > 40 µM | > 40 µM | > 40 µM | > 500 µM | > 500 µM | > 500 µM | > 500 µM | > 500 µM | > 500 µM | > 500 µM | > 500 µM | MIC95 (Klebsiella pneumoniae [18]): > 500 µM; MIC95 (Klebsiella pneumoniae [19]): > 500 µM; MIC95 (Staphylococcus aureus [21]): > 500 µM; MIC95 (Klebsiella pneumoniae [22]): > 500 µM; MIC95 (Enterococcus sp. [23]): > 500 µM; MIC95 [24]: > 500 µM; MIC95 (Staphylococcus aureus [25]): > 500 µM; MIC95 (Klebsiella pneumoniae [26]): > 500 µM |
| O=C(O)c1cn(C2CC2)c2cc(N3CCNCC3)c(F)cc2c1=O [CIPROFLOXACIN] | – | – | – | – | – | – | – | – | – | – | – | – | – | 7.81 µM (≈ 2.59 µg/mL) | – | – | 0.06 µM (≈ 0.0199 µg/mL) | 0.06 µM (≈ 0.0199 µg/mL) | – | 3.9 µM (≈ 1.29 µg/mL) | – |
| O=C1OCC(c2ccc(Cl)cc2)=C1c1ccc(C(F)(F)F)cc1 | > 40 µM | 12.3 µM | > 40 µM | > 40 µM | > 40 µM | > 40 µM | > 40 µM | > 40 µM | > 40 µM | > 40 µM | 14.9 µM | > 40 µM | – | – | – | – | – | – | – | – | – |
